Our source for the IC50 values is BindingDB's records for doi:10.1021/jm940845j (University of California, 1996).

Bounds are passed on as bounds.

Chain of Tumor necrosis factor (P01375 whole entry): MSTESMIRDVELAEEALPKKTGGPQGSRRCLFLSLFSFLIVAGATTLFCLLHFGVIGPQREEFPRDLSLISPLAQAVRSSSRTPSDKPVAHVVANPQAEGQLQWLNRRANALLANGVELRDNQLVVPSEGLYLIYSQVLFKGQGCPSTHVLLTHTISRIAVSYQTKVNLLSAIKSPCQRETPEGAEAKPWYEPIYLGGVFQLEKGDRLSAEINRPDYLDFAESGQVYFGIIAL

The target of this assay is Tumor necrosis factor (Homo sapiens, UniProt P01375). The assay can be described thus: TNF-alpha production in PBMC by ELISA method. An outline of the steps:
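Human PBMC were isolated from heparinized blood by ficoll-histopaque and plated at […] cells/mL in RPMI 1640 with 20% autologous plasma and glutamine. Compound at 2X concentration was added in equal volume, 60 min preincubation, then LPS 10 ug/mL final. Supernatant was taken at 18 h for sandwich ELISA (mouse capture, rabbit detection, poly-HRP). IC50 is the concentration inhibiting TNFa production by 50% of control.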
Background: An ELISA detects its analyte on a solid surface through an enzyme-linked reagent.
For `CCCCCCCn1c(=O)c2nsnc2n(C)c1=O` [6-Heptyl-4-methyl-4H-[1,2,5]thiadiazolo[3,4-d]pyrimidine-5,7-dione], the IC50 came to 75 µM. The figure for `CCCCOc1cc(C[C@@H]2CNC(=O)N2)ccc1OC` [4-(3-Butoxy-4-methoxy-benzyl)-imidazolidin-2-one] is 50 µM; for `COC(=O)/C=C\Cn1c(=O)c2nccnc2n(C)c1=O` [(Z)-4-(1-Methyl-2,4-dioxo-1,4-dihydro-2H-pteridin-3-yl)-but-2-enoic acid methyl ester] it is 25 µM; for `CCOC(=O)CCCn1c(=O)c2nccnc2n(CC(C)C)c1=O` [4-(1-Isobutyl-2,4-dioxo-1,4-dihydro-2H-pteridin-3-yl)-butyric acid ethyl ester] it is 20 µM. For the compound `Cn1c(=O)[nH]c(=O)c2[nH]c(=S)[nH]c21` [8-Mercapto-3-methyl-3,7-dihydro-purine-2,6-dione], the IC50 is > 200 µM. The result for `CCOC(=O)Cn1c(=O)c2c(ncn2C)n(C)c1=O` [(3,7-Dimethyl-2,6-dioxo-2,3,6,7-tetrahydro-purin-1-yl)-acetic acid ethyl ester] reads 200 µM; that for `CCOC(=O)c1ccc(Cn2c(=O)c3c([nH]c(=S)n3C)n(C)c2=O)cc1` [4-(8-Mercapto-3,7-dimethyl-2,6-dioxo-2,3,6,7-tetrahydro-purin-1-ylmethyl)-benzoic acid ethyl ester], > 200 µM; that for `Cn1c(=O)n(CCCC(=O)O)c(=O)c2nccnc21` [4-(1-Methyl-2,4-dioxo-1,4-dihydro-2H-pteridin-3-yl)-butyric acid], > 200 µM.

`CCCn1c(=O)n(CCCC(=O)OCC)c(=O)c2nsnc21` [4-(5,7-Dioxo-4-propyl-4,5-dihydro-7H-[1,2,5]thiadiazolo[3,4-d]pyrimidin-6-yl)-butyric acid ethyl ester] had an IC50 of 18 µM. That is a double-digit micromolar value.

Turning to `CCOC(=O)CCCn1c(=O)c2c(nc(Br)n2C)n(C)c1=O` [4-(8-Bromo-3,7-dimethyl-2,6-dioxo-2,3,6,7-tetrahydro-purin-1-yl)-butyric acid ethyl ester], the IC50 was 60 µM. The result for `CCOC(=O)CCCn1c(=O)c2nc(-c3ccccc3)cnc2n(C)c1=O` [4-(1-Methyl-2,4-dioxo-6-phenyl-1,4-dihydro-2H-pteridin-3-yl)-butyric acid ethyl ester] reads > 200 µM. The result for `CCOC(=O)CCCn1c(=O)c2ccccc2n(C)c1=O` [4-(1-Methyl-2,4-dioxo-1,4-dihydro-2H-quinazolin-3-yl)-butyric acid ethyl ester] reads 55 µM; that for `COc1ccc([C@@H]2CNC(=O)C2)cc1OC1CCCC1` (racemic) [Adeo], 12 µM. The figure for `CCOC(=O)CCCn1c(=O)c2nsnc2n(C)c1=O` [4-(4-Methyl-5,7-dioxo-4,5-dihydro-7H-[1,2,5]thiadiazolo[3,4-d]pyrimidin-6-yl)-butyric acid ethyl ester] is 25 µM; for `CCCn1c(=O)n(CCCC(=O)OCC)c(=O)c2nccnc21` [4-(2,4-Dioxo-1-propyl-1,4-dihydro-2H-pteridin-3-yl)-butyric acid ethyl ester] it is 5 µM; for `Cn1c(=O)n(CCCC(=O)O)c(=O)c2ccccc21` [4-(1-Methyl-2,4-dioxo-1,4-dihydro-2H-quinazolin-3-yl)-butyric acid] it is > 200 µM. For the compound `CC(=O)CCCCn1c(=O)c2c(ncn2C)n(C)c1=O` [1-(5-Oxohexyl)theobromine (pentoxifylline)], 85 µM corresponded to half-maximal inhibition (IC50). The compound `CCCCCn1c(=O)n(CCCC(=O)OCC)c(=O)c2nccnc21` [4-(2,4-Dioxo-1-pentyl-1,4-dihydro-2H-pteridin-3-yl)-butyric acid ethyl ester] showed an IC50 of 16 µM. Compared with the last compound, the IC50 is about 5.3-fold lower. On to `CCCCn1c(=O)n(CCCC(=O)OCC)c(=O)c2nccnc21` [4-(1-Butyl-2,4-dioxo-1,4-dihydro-2H-pteridin-3-yl)-butyric acid ethyl ester], for which the IC50 was determined as 15 µM.

Compound `CCOC(=O)CCCn1c(=O)c2nccnc2n(C)c1=O` [4-(1-Methyl-2,4-dioxo-1,4-dihydro-2H-pteridin-3-yl)-butyric acid ethyl ester] came in with an IC50 of 12 µM. `CCOC(=O)CCCCn1c(=O)c2c(ncn2C)n(C)c1=O` [5-(3,7-Dimethyl-2,6-dioxo-2,3,6,7-tetrahydro-purin-1-yl)-pentanoic acid ethyl ester]: the IC50 was 11 µM. The figure for `CCCn1c(=O)n(CCCC(=O)O)c(=O)c2nccnc21` [4-(2,4-Dioxo-1-propyl-1,4-dihydro-2H-pteridin-3-yl)-butyric acid] is > 200 µM; for `CCOC(=O)CCCn1c(=O)c2nc(CC)c(CC)nc2n(C)c1=O` [4-(6,7-Diethyl-1-methyl-2,4-dioxo-1,4-dihydro-2H-pteridin-3-yl)-butyric acid ethyl ester] it is 130 µM; for `COC(=O)c1ccc(Cn2c(=O)c3c(ncn3C)n(C)c2=O)cc1` [4-(3,7-Dimethyl-2,6-dioxo-2,3,6,7-tetrahydro-purin-1-ylmethyl)-benzoic acid methyl ester] it is > 200 µM. The result for `CCOC(=O)CCn1c(=O)c2c(ncn2C)n(C)c1=O` [3-(3,7-Dimethyl-2,6-dioxo-2,3,6,7-tetrahydro-purin-1-yl)-propionic acid ethyl ester] reads 10 µM. The figure for `COC(=O)c1ccc(Cn2c(=O)c3c(nc(Br)n3C)n(C)c2=O)cc1` [4-(8-Bromo-3,7-dimethyl-2,6-dioxo-2,3,6,7-tetrahydro-purin-1-ylmethyl)-benzoic acid methyl ester] is > 200 µM; for `CCOC(=O)CCCn1c(=O)c2nccnc2n(C2CCOC2)c1=O` (stereo not drawn) [4-[2,4-Dioxo-1-(tetrahydro-furan-3-yl)-1,4-dihydro-2H-pteridin-3-yl]-butyric acid ethyl ester] it is 19 µM. On to `CCOC(=O)CCCn1c(=O)c2nccnc2n(Cc2ccccc2)c1=O` [4-(1-Benzyl-2,4-dioxo-1,4-dihydro-2H-pteridin-3-yl)-butyric acid ethyl ester], for which the IC50 turned out to be 175 µM. The result for `Cn1c(=O)n(CCCC(=O)O)c(=O)c2nsnc21` [4-(4-Methyl-5,7-dioxo-4,5-dihydro-7H-[1,2,5]thiadiazolo[3,4-d]pyrimidin-6-yl)-butyric acid] reads > 200 µM; that for `CCOC(=O)CCCn1c(=O)c2c(ncn2C)n(C)c1=O` [4-(3,7-Dimethyl-2,6-dioxo-2,3,6,7-tetrahydro-purin-1-yl)-butyric acid ethyl ester], 6 µM. The figure for `Cn1cnc2c1c(=O)n(CCCC(=O)O)c(=O)n2C` [4-(3,7-Dimethyl-2,6-dioxo-2,3,6,7-tetrahydro-purin-1-yl)-butyric acid] is > 200 µM; for `CCOC(=O)CCCn1c(=O)c2c([nH]c(=S)n2C)n(C)c1=O` [4-(8-Mercapto-3,7-dimethyl-2,6-dioxo-2,3,6,7-tetrahydro-purin-1-yl)-butyric acid ethyl ester] it is 100 µM; for `CCCn1c(=O)n(CCCC(=O)OCC)c(=O)c2c1ncn2C` [4-(7-Methyl-2,6-dioxo-3-propyl-2,3,6,7-tetrahydro-purin-1-yl)-butyric acid ethyl ester] it is 5 µM.

As usually defined, the IC50 is the point on the concentration scale where inhibition reaches its midpoint. Read a low IC50 as higher potency.
